Screening data from PubChem.
Apaf-1 inh: inhibitors of human Apaf-1 apoptosome, primary screen, biochemical, DEVD-Rh110 fluorescence, uHTS | Apoptotic protease-activating factor 1 (Homo sapiens), O14727 | reconstituted apoptosome caspase-3 activity | inhibition, % at 20 µM | 330,000 compounds, 0.71% hits; active = inhibition of at least 40% at 20 µM;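 note: plate controls were DMSO wells for no effect and DEVD-CHO caspase inhibitor wells for full effect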
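Material: biochemical Apaf-1 apoptosome reconstitution. Medium: Hepes buffer, pH 7.5. Also added: cytochrome c activation, bis-DEVD rhodamine 110 substrate. Timing: 30 min compound preincubation, 50 min activation, room temperature. Measured by: rhodamine 110 fluorescence at Ex 480/Em 540 nm.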
MEKK3 PB1 HTS: modulators of MEKK3-MEK5 PB1 binding, primary screen, biochemical, wildtype MEKK3, multiplex bead flow cytometry, Alexa488-MEK5 | binding response (% of control), % at 10 µM | AID 1529, 2009 | 290,000 compounds, 1.4% hits | bead-based flow cytometry, Alexa488-MEK5 binding to MEKK3; actives lie on both sides; 0 = blocked by unlabeled MEK5, 100 = vehicle;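 active = binding response more than 3 SD above or below the average of its plate-row segment, actives on both sides; inconclusive = wells at one plate position flagged as instrument error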;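 note: Alexa488 bead fluorescence after subtracting the streptavidin-only scavenger bead signal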
MEKK2 WT-MEK5: modulators of MEK5 binding to wildtype MEKK2, primary screen, biochemical, multiplex bead flow cytometry, Alexa488-MEK5 | AID 1531, 2009 | Mitogen-activated protein kinase kinase kinase 2 (Homo sapiens), Q9Y2U5 | Alexa488-MEK5 binding to MEKK2 WT; actives lie on both sides | 290,000 compounds, 1.1% hits | binding response (% of control), % at 10 µM; in the data active = binding response below about 67% or above about 130%; inconclusive = no clear call, values can overlap the other calls; inactive = in between
Pemphigus Ab inh: inhibitors of pemphigus antibody binding to DSG3, primary screen, biochemical, bead-based, flow cytometry, scFv-GFP | DSG3-coupled beads, scFv-anti-DSG3-GFP binding; stronger effect = lower value | Desmoglein-3 (Homo sapiens), P32926 | binding (percent of control), % at 10 µM | 310,000 compounds, 0.48% hits;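 active = binding more than 3 SD below its plate's average and above zero; inconclusive = below that plate limit but binding exactly zero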
Target sequence (P32926 whole entry, looked up): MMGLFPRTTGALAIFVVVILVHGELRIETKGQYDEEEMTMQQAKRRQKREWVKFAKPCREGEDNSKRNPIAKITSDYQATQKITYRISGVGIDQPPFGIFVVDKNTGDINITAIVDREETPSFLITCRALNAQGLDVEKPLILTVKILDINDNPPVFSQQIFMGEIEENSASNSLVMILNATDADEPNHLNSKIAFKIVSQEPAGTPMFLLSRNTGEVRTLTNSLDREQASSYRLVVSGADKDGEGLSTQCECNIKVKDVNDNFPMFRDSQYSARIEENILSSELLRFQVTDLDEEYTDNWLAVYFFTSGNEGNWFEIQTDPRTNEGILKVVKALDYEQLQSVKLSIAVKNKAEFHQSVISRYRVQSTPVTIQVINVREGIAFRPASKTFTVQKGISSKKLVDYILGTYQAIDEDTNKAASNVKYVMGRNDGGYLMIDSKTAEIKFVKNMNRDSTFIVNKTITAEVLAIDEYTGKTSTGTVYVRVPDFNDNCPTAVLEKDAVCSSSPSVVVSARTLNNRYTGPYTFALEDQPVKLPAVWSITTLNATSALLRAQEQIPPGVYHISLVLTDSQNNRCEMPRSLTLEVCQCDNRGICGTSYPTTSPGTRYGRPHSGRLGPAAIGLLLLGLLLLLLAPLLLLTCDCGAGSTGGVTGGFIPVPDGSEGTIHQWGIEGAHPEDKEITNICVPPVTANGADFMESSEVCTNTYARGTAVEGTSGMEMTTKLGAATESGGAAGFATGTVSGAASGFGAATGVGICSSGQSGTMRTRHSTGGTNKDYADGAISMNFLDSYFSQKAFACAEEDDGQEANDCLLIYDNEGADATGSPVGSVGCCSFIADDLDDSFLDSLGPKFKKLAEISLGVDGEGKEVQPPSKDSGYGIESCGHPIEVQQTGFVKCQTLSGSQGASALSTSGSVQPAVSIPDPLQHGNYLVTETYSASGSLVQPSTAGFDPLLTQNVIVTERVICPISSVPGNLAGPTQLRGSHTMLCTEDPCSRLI
MEKK2mut PB1 HTS: MEK5 binding signal on mutant MEKK2 PB1, primary screen, biochemical, multiplex bead flow cytometry, Alexa488-MEK5; Alexa488-MEK5 binding to MEKK2 mutant; percent response, % at 10 µM; 290,000 compounds, 0.35% hits; AID 1530, 2009; in the data active = percent response above about 24%, passing the limit was not always enough
UBC13 inh: UBC13 polyubiquitin chain formation inhibitors, primary screen, biochemical, TR-FRET, uHTS; Ubiquitin-conjugating enzyme E2 N (Homo sapiens), P61088; inhibition, % at 20 µM; 330,000 compounds, 0.47% hits; in the data active = inhibition above about 45%, passing the limit was not always enough; inconclusive = no clear call, values can overlap the other calls
MEKK2wt confirm: modulators of MEK5 binding to wildtype MEKK2, confirmation, biochemical, single concentration, multiplex bead flow cytometry; shares compounds with MEKK3 PB1 HTS; Alexa488-MEK5 binding to MEKK2 WT; actives lie on both sides; 5,900 compounds, 2.4% hits; binding response (% of control), % at 10 µM; in the data active = binding response below about 16% or above about 210%; inactive = in between
MEKK2mut confirm: mutant MEKK2 PB1-MEK5 binding signal retest – biochemical, single concentration, multiplex bead flow cytometry, confirmation; Alexa488-MEK5 binding to MEKK2 mutant; shares compounds with MEKK3 PB1 HTS; percent response, % at 10 µM; AID 1893, 2009; 5,900 compounds, 2% hits; in the data active = percent response mostly above about 71%, no sharp cut-off; inactive = mostly below about 38%;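 note: higher means compound restores mutant binding toward wildtype level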
MEKK3-MEK5 inh: MEKK3 wild-type PB1 binding to MEK5, inhibitors, confirmation, biochemical, bead multiplex flow cytometry, single concentration, wildtype; shares compounds with MEKK3 PB1 HTS; Alexa488-MEK5 binding to MEKK3; stronger effect = lower value; binding response (% of control), % at 10 µM; 5,900 compounds, 1.8% hits; AID 1894, 2009;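 active = binding response below 72% of control, or above a set upper limit, though filed actives all read lower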;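 note: 100% = DMSO only wells and 0% = binding blocked by excess unlabeled MEK5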
Active calls of the source: *; ? = inconclusive; / = not tested or not shown; [ ] = remark or other dose. Rows were chosen to be rich in hits. Some 3.2% of all compounds tested hit in one or more screens of this group.

SMILES | Apaf-1 inh | MEKK3 PB1 HTS | MEKK2 WT-MEK5 | Pemphigus Ab inh | MEKK2mut PB1 HTS | UBC13 inh | MEKK2wt confirm | MEKK2mut confirm | MEKK3-MEK5 inh
CCCCn1cc(C(C)(C)C)c(C#N)c1NC(C)=O | 11 | 46*[inhibitor] | 52*[inhibitor] | 112 | -13 | -8 | 101 | 1 | 100
CC1CC1C(=O)N1CCN(S(=O)(=O)c2cc(C(F)(F)F)cc(C(F)(F)F)c2)CC1 (stereo not drawn) | 6 | / | / | 96 | / | 1 | / | / | /
N#Cc1c(N)n(CCOC(=O)c2cccc([N+](=O)[O-])c2)c2nc3ccccc3nc12 | 17 | 104 | 109 | / | 7 | -29 | / | / | /
COc1ccc(CNC(=O)CSCc2ccccc2Cl)cc1 | 1 | 128* | 105 | / | 1 | 1 | 103 | 0 | 103
CCOP(=O)(OCC)c1nc(-c2ccc(Cl)cc2Cl)oc1N1CCCCC1 | 24 | 39*[inhibitor] | 49 | 103 | -15 | -14 | 99 | -3 | 103
N#Cc1c(-c2ccc(Cl)cc2)nc2n(c1=O)CCCS2 | -4 | 105 | 108 | 100 | 8 | 2 | / | / | /
COc1ccccc1N(CC(=O)NCCSc1ccccc1)S(C)(=O)=O | -11 | 95 | 93 | 104 | -1 | -8 | / | / | /
CC(=O)c1ccc(NC(=O)CSc2nnc(-c3ccco3)c(-c3ccco3)n2)cc1 | 35 | 104 | 100 | 98 | 0 | 1 | / | / | /
COc1cccc(CNCCc2c[nH]c3ccccc23)c1OCc1ccc(F)cc1 | 11 | 111 | 165* | 101 | 39* | 36 | 131 | 22 | 101
Cc1ccc2[nH]c(=O)c(CN(Cc3cccs3)C(=S)NCC3CCCO3)cc2c1 (stereo not drawn) | 20 | 138* | 99 | 103 | 0 | -1 | 104 | 4 | 107
Cc1c(/C=C2\SC(=O)N(CC(=O)Nc3ccc4c(c3)OCO4)C2=O)c2ccccc2n1C | -1 | 2.0*[inhibitor] | -2.0*[inhibitor] | 110 | -21 | -2 | 97 | -2 | 99
CN(C(=O)Cn1c(=O)oc2ccccc21)C1CCCCC1 | -9 | / | / | 98 | / | 8 | / | / | /
CC1CC(C)CN(C(=O)/C=C/c2ccc(S(=O)(=O)N3CCOCC3)cc2)C1 (stereo not drawn) | 15 | / | / | 101 | / | -2 | / | / | /
COc1ccc(CCC(=O)Nc2ccc(C)c([N+](=O)[O-])c2)cc1 | 3 | 161* | 106 | 110 | 1 | 1 | 102 | 4 | 100
C=CCn1cnc2c(nnn2-c2ccc(OC)c(OC)c2)c1=O | -4 | 106 | 98 | / | 0 | -5 | / | / | /
CCC1C(=O)N=C(SCC(=O)Nc2ccc(S(N)(=O)=O)cc2)NC1=O (stereo not drawn) | 13 | 138* | 122 | 89 | 1 | 7 | 100 | -3 | 98
CC(=O)Nc1cc([N+](=O)[O-])ccc1OCc1ccccc1 | / | / | / | 95 | / | / | / | / | /
O=C(NC1(C(F)(F)F)NC(=O)N(c2ccc(F)cc2)C1=O)c1cccs1 (stereo not drawn) | -14 | 158* | 111 | / | 0 | 12 | 106 | -2 | 102
COc1ccc(NC(=O)Nc2nnc(-c3ccccc3SCc3ccccc3)s2)cc1 | 18 | 122* | 106 | 101 | 6 | -9 | 90 | 1 | 99
S=C1N(c2ccccc2)C(c2ccc(Cl)cc2)N2CCCN12 (stereo not drawn) | -2 | 105 | 113 | 102 | 8 | 6 | / | / | /
COc1ccc(/C=N/NC(=O)c2cccc(S(=O)(=O)N3CCCC3)c2)cc1O | 2 | / | / | 101 | / | -17 | / | / | /
CCCCN(C(=O)c1ccncc1)c1c(N)n(CCC)c(=O)[nH]c1=O | 2 | / | / | 93 | / | -17 | / | / | /
Cc1cc(Cl)ccc1OCC(=O)Nc1ccccc1N1CCOCC1 | 25 | 109 | 107 | 97 | 3 | 12 | / | / | /
CC1CCCCC12NC(=O)N(CC(=O)OCC(=O)N(C)C1CCCCC1)C2=O (stereo not drawn) | 0 | / | / | / | / | 7 | / | / | /
CCc1ccc(NC(=S)NC(=O)CC(C)C)cc1 | 0 | 148* | 110 | 87 | 1 | 13 | 104 | 11 | 108
SMILES | Apaf-1 inh | MEKK3 PB1 HTS | MEKK2 WT-MEK5 | Pemphigus Ab inh | MEKK2mut PB1 HTS | UBC13 inh | MEKK2wt confirm | MEKK2mut confirm | MEKK3-MEK5 inh
COc1cc2c(cc1NC(=O)C(F)(F)F)-c1ccc(NC(=O)C(F)(F)F)cc1C2 | / | / | / | 101 | / | / | / | / | /
CN(C)CCCN(C(=O)CCc1ccccc1)c1nc2ccc(F)cc2s1 | 10 | 129* | 135 | 107 | 5 | 31 | 144 | 26 | 106
CCN(CC)C1CCN(C(=O)c2ccc(OC3CCN(C(=O)CCOC)CC3)cc2)C1 (stereo not drawn) | / | / | / | 103 | / | / | / | / | /
O=C(O)CC1(CC(=O)Nc2ccc3ccccc3c2)CCCCC1 | 11 | 1.0*[inhibitor] | -1.0*[inhibitor] | 102 | -9 | 16 | 100 | 3 | 105
COc1cc(NC(=O)c2cc(S(=O)(=O)N3CCCCC3)ccc2N2CCOCC2)cc(OC)c1 | 21 | / | / | 115 | / | 6 | / | / | /
CCOc1ccc(OCC(=O)NCCS(=O)(=O)N2CCN(c3ccccc3)CC2)cc1 | / | / | / | 103 | / | / | / | / | /
COc1ccc(S(=O)(=O)N(c2onc(C)c2Cl)S(=O)(=O)c2ccc(OC)c(OC)c2)cc1OC | 1 | 131* | 120 | 102 | 9 | -2 | 110 | 4 | 102
Cc1onc(-c2ccccc2)c1C(=O)Nc1nnc(CC(C)(C)C)s1 | 5 | 100 | 101 | / | -4 | -6 | / | / | /
COCCn1nnnc1C(c1ccc(OC)cc1)N1CCN(C(=O)c2ccco2)CC1 (stereo not drawn) | -1 | 104 | 104 | 101 | 6 | 3 | / | / | /
CCCc1nn(C)c(C(=O)Nc2cccc3ccccc23)c1Cl | 20 | 131* | 107 | 95 | 1 | 4 | 105 | 0 | 109
